ChEMBL document CHEMBL1212777, “Novel VIM metallo-beta-lactamase variant from clinical isolates of Enterobacteriaceae from Algeria” (2010)
Values after ≈ are worked out from the molar mass of the structure shown.

Tests used:
Assay type in all cases: functional
Escherichia coli [1] = assay: Antimicrobial activity against Escherichia coli 138 expressing beta-lactamase VIM-19 by microdilution method
Outline: (§1)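 Clinical isolates from intensive care patients. MICs by dilution on Mueller-Hinton agar, inoculum 10^4 CFU per spot, read after growth and interpreted by CA-SFM guidelines. Where the line names an inhibitor, it was held at a fixed level: clavulanic acid 2 μg/ml, tazobactam 4 μg/ml, or EDTA 0.4 mM.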

Escherichia coli [2] = assay: Antimicrobial activity against Escherichia coli 2603 strain expressing beta-lactamase VIM-19 by microdilution method; outline: as §1
Klebsiella pneumoniae [3] = assay: Antimicrobial activity against Klebsiella pneumoniae 2878 strain expressing beta-lactamase VIM-19 by microdilution method; outline: as §1
Klebsiella pneumoniae [4] = assay: Antimicrobial activity against Klebsiella pneumoniae 6828 strain expressing beta-lactamase VIM-19 by microdilution method; outline: as §1
Providencia stuartii [5] = assay: Antimicrobial activity against Providencia stuartii 6858 strain expressing beta-lactamase VIM-19 by microdilution method; outline: as §1
Escherichia coli [6] = assay: Antimicrobial activity against Escherichia coli C600 2878 transconjugate expressing beta-lactamase VIM-19 by microdilution method
Outline: (§2)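 MIC by dilution on Mueller-Hinton agar, inoculum 10^4 CFU per spot, interpreted by CA-SFM guidelines. Inhibitor combinations where tested: clavulanic acid 2 μg/ml, tazobactam 4 μg/ml, EDTA 0.4 mM. Transconjugants came from rifampin-resistant E. coli C600 selected on rifampin 300 μg/ml plus cefotaxime 0.5 μg/ml. Transformants came from electroporation into E. coli DH5α selected on cefotaxime 0.5 μg/ml.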

Escherichia coli [7] = assay: Antimicrobial activity against Escherichia coli DH5alpha 2878 transformant expressing beta-lactamase VIM-19 by microdilution method; outline: as §2
Escherichia coli [8] = assay: Antimicrobial activity against Escherichia coli DH5alpha harbouring plasmid BK-VIM-19 expressing beta-lactamase VIM-19 by microdilution method; outline: as §2
Escherichia coli [9] = assay: Antimicrobial activity against Escherichia coli harbouring plasmid BK-CMV expressing beta-lactamase VIM-19 by microdilution method; outline: as §2
Escherichia coli [10] = assay: Antimicrobial activity against Escherichia coli 138 expressing beta-lactamase VIM-19 by microdilution method in presence of 0.4 mM EDTA; outline: as §2
Escherichia coli [11] = assay: Antimicrobial activity against Escherichia coli 2603 strain expressing beta-lactamase VIM-19 by microdilution method in presence of 0.4 mM EDTA; outline: as §1
Klebsiella pneumoniae [12] = assay: Antimicrobial activity against Klebsiella pneumoniae 2878 strain expressing beta-lactamase VIM-19 […] in presence of 0.4 mM EDTA
Klebsiella pneumoniae [13] = assay: Antimicrobial activity against Klebsiella pneumoniae 6828 strain expressing beta-lactamase VIM-19 by microdilution method in presence of 0.4 mM EDTA; outline: as §1
Providencia stuartii [14] = assay: Antimicrobial activity against Providencia stuartii 6858 strain expressing beta-lactamase VIM-19 by microdilution method in presence of 0.4 mM EDTA; outline: as §1
Escherichia coli [15] = assay: Antimicrobial activity against Escherichia coli DH5alpha 2878 transformant expressing beta-lactamase VIM-19 by microdilution method in presence of 0.4 mM EDTA; outline: as §2
Escherichia coli [16] = assay: Antimicrobial activity against Escherichia coli DH5alpha harbouring plasmid BK-VIM-19 expressing beta-lactamase VIM-19 by microdilution method in presence of 0.4 mM EDTA; outline: as §2
Escherichia coli [17] = assay: Antimicrobial activity against Escherichia coli harbouring plasmidBK-CMV expressing beta-lactamase VIM-19 […] in presence of 0.4 mM EDTA
Escherichia coli [18] = assay: Antimicrobial activity against Escherichia coli C600 2878 transconjugate expressing beta-lactamase VIM-19 by microdilution method in presence of 0.4 mM EDTA
Outline: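 Rifampin-resistant E. coli C600 recipient mated with the clinical strain. Transconjugants were selected on agar with rifampin 300 μg/ml plus cefotaxime 0.5 μg/ml. MICs by dilution on Mueller-Hinton agar, inoculum 10^4 CFU per spot, CA-SFM interpretation. Inhibitor at a fixed level: clavulanic acid 2 μg/ml or EDTA 0.4 mM.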

Escherichia coli [19] = assay: Antimicrobial activity against Escherichia coli 138 expressing beta-lactamase VIM-19 by microdilution method in presence of 4 ug/ml Tazobactam; outline: as §2
Escherichia coli [20] = assay: Antimicrobial activity against Escherichia coli 2603 strain expressing beta-lactamase VIM-19 […] in presence of 4 ug/ml Tazobactam
Klebsiella pneumoniae [21] = assay: Antimicrobial activity against Klebsiella pneumoniae 2878 strain expressing beta-lactamase VIM-19 by microdilution method in presence of 4 ug/ml Tazobactam; outline: as §1
Klebsiella pneumoniae [22] = assay: Antimicrobial activity against Klebsiella pneumoniae 6828 strain expressing beta-lactamase VIM-19 […] in presence of 4 ug/ml Tazobactam
Providencia stuartii [23] = assay: Antimicrobial activity against Providencia stuartii 6858 strain expressing beta-lactamase VIM-19 by microdilution method in presence of 4 ug/ml Tazobactam; outline: as §1
Escherichia coli [24] = assay: Antimicrobial activity against Escherichia coli C600 2878 transconjugate expressing beta-lactamase VIM-19 by microdilution method in presence of 4 ug/ml Tazobactam; outline: as §2
Escherichia coli [25] = assay: Antimicrobial activity against Escherichia coli DH5alpha 2878 transformant expressing beta-lactamase VIM-19 […] in presence of 4 ug/ml Tazobactam
Escherichia coli [26] = assay: Antimicrobial activity against Escherichia coli DH5alpha harbouring plasmid BK-VIM-19 expressing beta-lactamase VIM-19 by microdilution method in presence of 4 ug/ml Tazobactam; outline: as §2
Escherichia coli [27] = assay: Antimicrobial activity against Escherichia coli harbouring plasmidBK-CMV expressing beta-lactamase VIM-19 […] in presence of 4 ug/ml Tazobactam

Compound | MIC (Escherichia coli [1]) | MIC (Escherichia coli [2]) | MIC (Klebsiella pneumoniae [3]) | MIC (Klebsiella pneumoniae [4]) | MIC (Providencia stuartii [5]) | MIC (Escherichia coli [6]) | MIC (Escherichia coli [7]) | MIC (Escherichia coli [8]) | MIC (Escherichia coli [9]) | MIC (Escherichia coli [10]) | MIC (Escherichia coli [11]) | MIC (Klebsiella pneumoniae [12]) | MIC (Klebsiella pneumoniae [13]) | MIC (Providencia stuartii [14]) | MIC (Escherichia coli [15]) | MIC (Escherichia coli [16]) | MIC (Escherichia coli [17]) | also measured
CC(C)(O/N=C(\C(=O)N[C@@H]1C(=O)N2C(C(=O)[O-])=C(C[n+]3ccccc3)CS[C@H]12)c1csc(N)n1)C(=O)O [CEFTAZIDIME] | 512 µg/mL (≈ 937 µM) | 128 µg/mL (≈ 234 µM) | 128 µg/mL (≈ 234 µM) | 64 µg/mL (≈ 117 µM) | 64 µg/mL (≈ 117 µM) | 32 µg/mL (≈ 58.5 µM) | 128 µg/mL (≈ 234 µM) | 32 µg/mL (≈ 58.5 µM) | 0.12 µg/mL (≈ 0.22 µM) | 128 µg/mL | 16 µg/mL | 8 µg/mL | 8 µg/mL | 4 µg/mL | 8 µg/mL | 0.12 µg/mL | 0.12 µg/mL | 
CO/N=C(\C(=O)N[C@@H]1C(=O)N2C(C(=O)O)=C(COC(N)=O)CS[C@H]12)c1ccco1 [CEFUROXIME] | > 1020 µg/mL | > 1020 µg/mL | 1020 µg/mL (≈ 2410 µM) | 1020 µg/mL (≈ 2410 µM) | 1020 µg/mL (≈ 2410 µM) | 512 µg/mL (≈ 1210 µM) | 1020 µg/mL (≈ 2410 µM) | 1020 µg/mL (≈ 2410 µM) | 4 µg/mL (≈ 9.43 µM) |  |  |  |  |  |  |  |  | 
CC(=O)OCC1=C(C(=O)O)N2C(=O)[C@@H](NC(=O)Cc3cccs3)[C@H]2SC1 [CEPHALOTHIN] | > 2050 µg/mL | 2050 µg/mL (≈ 5170 µM) | > 2050 µg/mL | 2050 µg/mL (≈ 5170 µM) | > 2050 µg/mL | 1020 µg/mL (≈ 2580 µM) | 2050 µg/mL (≈ 5170 µM) | 1020 µg/mL (≈ 2580 µM) | 4 µg/mL (≈ 10.1 µM) |  |  |  |  |  |  |  |  | 
C[C@@H](O)[C@H]1C(=O)N2C(C(=O)O)=C(SCCNC=N)C[C@H]12 [IMIPENEM ANHYDROUS] | 32 µg/mL (≈ 107 µM) | 16 µg/mL (≈ 53.4 µM) | 64 µg/mL (≈ 214 µM) | 4 µg/mL (≈ 13.4 µM) | 16 µg/mL (≈ 53.4 µM) | 4 µg/mL (≈ 13.4 µM) | 8 µg/mL (≈ 26.7 µM) | 16 µg/mL (≈ 53.4 µM) |  | 0.5 µg/mL | 0.25 µg/mL | 0.5 µg/mL | < 0.12 µg/mL | 0.5 µg/mL | < 0.12 µg/mL | < 0.12 µg/mL | < 0.12 µg/mL | MIC (Escherichia coli [18]): < 0.12 µg/mL
C[C@@H](O)[C@H]1C(=O)N2C(C(=O)O)=C(S[C@@H]3CN[C@H](C(=O)N(C)C)C3)[C@H](C)[C@H]12 [MEROPENEM] | 16 µg/mL (≈ 41.7 µM) | 8 µg/mL (≈ 20.9 µM) | 32 µg/mL (≈ 83.4 µM) | 4 µg/mL (≈ 10.4 µM) | 8 µg/mL (≈ 20.9 µM) | 1 µg/mL (≈ 2.61 µM) | 8 µg/mL (≈ 20.9 µM) | 8 µg/mL (≈ 20.9 µM) | < 0.12 µg/mL | < 0.12 µg/mL | < 0.12 µg/mL | < 0.12 µg/mL | < 0.12 µg/mL | < 0.12 µg/mL | < 0.12 µg/mL | < 0.12 µg/mL | < 0.12 µg/mL | MIC (Escherichia coli [18]): < 0.12 µg/mL
CCN1CCN(C(=O)N[C@@H](C(=O)N[C@@H]2C(=O)N3[C@@H]2SC(C)(C)[C@@H]3C(=O)O)c2ccccc2)C(=O)C1=O [PIPERACILLIN] | > 2050 µg/mL | > 2050 µg/mL | 2050 µg/mL (≈ 3960 µM) | 1020 µg/mL (≈ 1980 µM) | 256 µg/mL (≈ 495 µM) | 512 µg/mL (≈ 989 µM) | 1020 µg/mL (≈ 1980 µM) | 512 µg/mL (≈ 989 µM) | 2 µg/mL (≈ 3.86 µM) |  |  |  |  |  |  |  |  | MIC (Escherichia coli [19]): 2050 µg/mL; MIC (Escherichia coli [20]): 1020 µg/mL; MIC (Klebsiella pneumoniae [21]): 2050 µg/mL; MIC (Klebsiella pneumoniae [22]): 1020 µg/mL; MIC (Providencia stuartii [23]): 256 µg/mL; MIC (Escherichia coli [24]): 512 µg/mL; MIC (Escherichia coli [25]): 1020 µg/mL; MIC (Escherichia coli [26]): 512 µg/mL; MIC (Escherichia coli [27]): 2 µg/mL
CC1(C)S[C@@H]2[C@H](NC(=O)[C@H](C(=O)O)c3ccsc3)C(=O)N2[C@H]1C(=O)O [TICARCILLIN] | > 2050 µg/mL | > 2050 µg/mL | > 2050 µg/mL | > 2050 µg/mL | > 2050 µg/mL | > 2050 µg/mL | > 2050 µg/mL | > 2050 µg/mL | 2 µg/mL (≈ 5.2 µM) |  |  |  |  |  |  |  |  | 
